{"data": "Measurements from different studies", "read-out": "enzyme activity", "mode": "inhibitor", "RET": "Proto-oncogene tyrosine-protein kinase receptor Ret (RET, Homo sapiens, UniProt P07949)", "RET Y791F": "Proto-oncogene tyrosine-protein kinase receptor Ret (RET, Homo sapiens, UniProt P07949, Y791F)", "note": "Lines come from different studies, so protocols differ."}
{"SMILES": "CNC(=O)c1cc2c(Oc3ccc(NC(=O)C4(C(=O)Nc5ccc(F)cc5)CC4)cc3)ccnc2cc1OC", "target": "Proto-oncogene tyrosine-protein kinase receptor Ret (RET, Homo sapiens, UniProt P07949, V804L)", "technique": "radiometric", "tested at": "1 µM", "inhibition [%]": 90}
{"SMILES": "C=CC(=O)Nc1cc(Nc2nccc(Nc3cc(Cl)c(F)cc3C(C)(C)O)n2)c(OC)cc1N1CC[C@@H](N(C)C)C1", "target": "RET", "tested at": "1 µM", "inhibition [%]": 1}
{"SMILES": "CCCS(=O)(=O)Nc1ccc(F)c(C(=O)c2c[nH]c3ncc(-c4ccc(Cl)cc4)cc23)c1F", "target": "RET", "tested at": "1 µM", "inhibition [%]": "< 10"}
{"SMILES": "CNCc1ccc(-c2cc(-c3nc(-c4ccc(S(=O)(=O)C(C)C)cc4)cnc3N)on2)cc1", "target": "RET", "tested at": "2 µM", "inhibition [%]": 42}
{"SMILES": "COc1cc2ncnc(Nc3ccc(Oc4ccccc4)c(C)c3C)c2cc1OC", "target": "RET Y791F", "tested at": "1 µM", "inhibition [%]": 31}
{"SMILES": "CC/C(=N\\NC(=O)NCc1cccc(O)c1)c1ccc(O)c(C)c1O", "target": "RET", "tested at": "0.1 µM", "inhibition [%]": 0.2}
{"SMILES": "COc1cc2ncnc(Nc3ccc(Oc4ccccc4)cc3C)c2cc1OC", "target": "RET", "tested at": "1 µM", "inhibition [%]": 34}
{"SMILES": "COc1cc(-c2cc(-c3ccc(N4CCNCC4)cc3)cnc2N)cc(OC)c1OC", "target": "RET Y791F", "tested at": "0.1 µM", "inhibition [%]": 3}
